≈ marks a conversion by molar mass, not a printed value. One block for each compound: values may come before it.
Experiments:
[1] = target: T1, Ribosomal protein S6 kinase beta-1 (Homo sapiens, UniProt P23443); experiment: Inhibition of S6K1
[2] = Kinetic solubility of the compound in 50 mM phosphate buffer at pH 6.5; type: physicochemical
[3] = Half life in human liver microsomes at 1 uM by LC/MS/MS analysis; type: ADME, Microsome
How it was run: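 Test compound incubated with human liver microsomes to measure Phase I metabolic stability. Remaining compound quantified by LC/MS/MS, and stability reported as half-life (T1/2) in minutes.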

[4] = Half life in human hepatocytes at 1 uM by LC/MS/MS analysis; type: ADME, cell-based, Liver, Hepatocyte
How it was run: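 Stability measured in intact human hepatocytes, with remaining parent compound quantified by LC/MS/MS. Result expressed as half-life (T1/2) in minutes.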

CYP1A2 = target: T2, CYP1A2 (Homo sapiens, UniProt P05177); experiment: Inhibition of CYP1A2 at 3 uM by LC/MS/MS analysis; type: ADME
T2 sequence (P05177 whole entry): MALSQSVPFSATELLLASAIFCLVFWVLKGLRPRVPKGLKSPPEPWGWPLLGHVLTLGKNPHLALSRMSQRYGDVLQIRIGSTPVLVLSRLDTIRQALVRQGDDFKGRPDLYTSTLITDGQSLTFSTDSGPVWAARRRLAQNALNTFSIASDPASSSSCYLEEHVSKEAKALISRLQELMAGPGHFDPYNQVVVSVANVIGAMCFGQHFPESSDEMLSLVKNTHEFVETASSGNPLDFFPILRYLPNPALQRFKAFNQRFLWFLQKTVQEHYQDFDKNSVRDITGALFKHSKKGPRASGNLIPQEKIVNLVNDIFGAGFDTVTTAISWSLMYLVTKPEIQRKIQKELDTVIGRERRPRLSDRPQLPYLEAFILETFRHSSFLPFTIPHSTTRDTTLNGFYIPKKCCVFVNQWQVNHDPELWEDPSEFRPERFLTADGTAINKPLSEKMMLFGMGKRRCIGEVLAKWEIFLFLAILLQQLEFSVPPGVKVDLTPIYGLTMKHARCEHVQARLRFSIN

CYP2C9 = CYP2C9 (Homo sapiens, UniProt P11712); experiment: Inhibition of CYP2C9 at 3 uM by LC/MS/MS analysis; type: ADME
CYP2D6 = CYP2D6 (Homo sapiens, UniProt P10635); experiment: Inhibition of CYP2D6 at 3 uM by LC/MS/MS analysis; type: ADME
CYP3A4 = CYP3A4 (Homo sapiens, UniProt P08684); experiment: Inhibition of CYP3A4 at 3 uM by LC/MS/MS analysis; type: ADME
[5] = target: Voltage-gated inwardly rectifying potassium channel KCNH2 (Homo sapiens, UniProt Q12809); experiment: Displacement of labeled dofetilide from human ERG
[6] = target: T1, Ribosomal protein S6 kinase beta-1; experiment: Inhibition of S6K1 in ribosomal protein S6 by whole cell assay

Sequence of Voltage-gated inwardly rectifying potassium channel KCNH2 (Q12809 whole entry): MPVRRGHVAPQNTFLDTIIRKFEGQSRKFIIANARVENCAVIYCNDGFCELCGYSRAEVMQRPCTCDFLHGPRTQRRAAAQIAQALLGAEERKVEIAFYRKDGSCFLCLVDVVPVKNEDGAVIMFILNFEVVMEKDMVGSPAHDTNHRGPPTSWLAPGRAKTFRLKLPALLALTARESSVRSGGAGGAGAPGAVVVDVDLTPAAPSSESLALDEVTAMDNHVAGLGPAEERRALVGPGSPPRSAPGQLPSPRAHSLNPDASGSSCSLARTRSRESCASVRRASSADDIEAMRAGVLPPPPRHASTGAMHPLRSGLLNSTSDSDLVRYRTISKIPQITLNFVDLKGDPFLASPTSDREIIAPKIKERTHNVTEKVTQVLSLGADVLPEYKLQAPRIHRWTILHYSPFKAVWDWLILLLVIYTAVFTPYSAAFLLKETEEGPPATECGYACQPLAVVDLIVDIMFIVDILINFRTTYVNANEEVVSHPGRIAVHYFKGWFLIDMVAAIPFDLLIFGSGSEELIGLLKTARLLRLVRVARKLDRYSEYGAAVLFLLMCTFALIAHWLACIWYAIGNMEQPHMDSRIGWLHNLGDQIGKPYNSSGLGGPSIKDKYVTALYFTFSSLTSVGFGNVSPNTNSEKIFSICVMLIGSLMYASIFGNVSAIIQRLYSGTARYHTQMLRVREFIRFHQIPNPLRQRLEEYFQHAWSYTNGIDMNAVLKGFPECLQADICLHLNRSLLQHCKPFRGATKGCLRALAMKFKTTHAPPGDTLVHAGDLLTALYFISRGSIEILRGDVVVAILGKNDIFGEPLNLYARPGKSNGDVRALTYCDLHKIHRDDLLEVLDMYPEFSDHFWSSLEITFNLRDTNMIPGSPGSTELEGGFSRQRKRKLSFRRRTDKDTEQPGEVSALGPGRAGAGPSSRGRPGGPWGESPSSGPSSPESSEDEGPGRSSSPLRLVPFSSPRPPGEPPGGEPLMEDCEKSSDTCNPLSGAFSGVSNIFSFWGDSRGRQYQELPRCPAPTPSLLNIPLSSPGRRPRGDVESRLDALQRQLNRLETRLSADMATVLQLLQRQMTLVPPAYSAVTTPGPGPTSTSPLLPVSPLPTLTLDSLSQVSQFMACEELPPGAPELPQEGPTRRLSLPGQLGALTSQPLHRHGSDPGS
T1 sequence (P23443 whole entry): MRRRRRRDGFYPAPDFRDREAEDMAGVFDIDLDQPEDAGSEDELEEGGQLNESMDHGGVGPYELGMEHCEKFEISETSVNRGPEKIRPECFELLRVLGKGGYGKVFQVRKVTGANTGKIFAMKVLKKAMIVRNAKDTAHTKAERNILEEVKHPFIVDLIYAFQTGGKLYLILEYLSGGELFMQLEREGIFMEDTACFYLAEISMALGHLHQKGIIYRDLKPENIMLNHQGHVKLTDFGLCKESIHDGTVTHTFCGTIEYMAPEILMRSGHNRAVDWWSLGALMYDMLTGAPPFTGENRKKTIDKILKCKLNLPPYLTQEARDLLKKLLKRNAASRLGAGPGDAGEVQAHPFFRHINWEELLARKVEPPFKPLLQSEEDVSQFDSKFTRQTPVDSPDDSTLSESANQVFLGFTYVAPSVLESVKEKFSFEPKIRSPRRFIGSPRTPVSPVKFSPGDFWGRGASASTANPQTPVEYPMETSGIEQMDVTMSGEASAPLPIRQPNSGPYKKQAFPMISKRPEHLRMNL
Sequence of CYP2C9 (P11712 whole entry): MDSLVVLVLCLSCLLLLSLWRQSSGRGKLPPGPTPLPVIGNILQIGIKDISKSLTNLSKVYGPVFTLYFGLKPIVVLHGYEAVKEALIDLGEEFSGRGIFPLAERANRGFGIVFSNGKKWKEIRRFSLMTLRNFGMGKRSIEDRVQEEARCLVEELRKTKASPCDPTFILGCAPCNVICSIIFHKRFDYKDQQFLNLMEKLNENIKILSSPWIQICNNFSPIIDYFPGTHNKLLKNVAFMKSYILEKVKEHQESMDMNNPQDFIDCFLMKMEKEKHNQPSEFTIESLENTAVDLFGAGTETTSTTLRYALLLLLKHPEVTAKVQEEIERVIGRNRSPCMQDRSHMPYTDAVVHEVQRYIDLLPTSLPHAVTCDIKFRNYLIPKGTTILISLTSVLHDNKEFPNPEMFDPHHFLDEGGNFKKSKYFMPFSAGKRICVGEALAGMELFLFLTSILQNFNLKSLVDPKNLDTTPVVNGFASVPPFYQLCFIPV
Sequence of CYP3A4 (P08684 whole entry): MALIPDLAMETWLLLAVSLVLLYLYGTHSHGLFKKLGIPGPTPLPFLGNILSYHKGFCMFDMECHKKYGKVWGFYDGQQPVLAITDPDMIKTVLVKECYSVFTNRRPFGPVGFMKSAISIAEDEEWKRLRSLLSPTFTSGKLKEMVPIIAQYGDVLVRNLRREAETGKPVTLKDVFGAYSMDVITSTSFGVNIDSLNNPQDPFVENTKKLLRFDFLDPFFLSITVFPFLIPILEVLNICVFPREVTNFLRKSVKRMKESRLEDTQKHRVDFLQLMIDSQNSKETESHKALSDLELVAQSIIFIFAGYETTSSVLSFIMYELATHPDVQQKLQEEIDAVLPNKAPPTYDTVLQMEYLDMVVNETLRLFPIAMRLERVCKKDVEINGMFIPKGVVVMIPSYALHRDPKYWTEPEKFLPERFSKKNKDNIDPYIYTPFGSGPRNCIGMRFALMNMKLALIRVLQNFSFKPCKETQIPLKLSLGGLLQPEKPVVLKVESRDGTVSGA
Sequence of CYP2D6 (P10635 whole entry): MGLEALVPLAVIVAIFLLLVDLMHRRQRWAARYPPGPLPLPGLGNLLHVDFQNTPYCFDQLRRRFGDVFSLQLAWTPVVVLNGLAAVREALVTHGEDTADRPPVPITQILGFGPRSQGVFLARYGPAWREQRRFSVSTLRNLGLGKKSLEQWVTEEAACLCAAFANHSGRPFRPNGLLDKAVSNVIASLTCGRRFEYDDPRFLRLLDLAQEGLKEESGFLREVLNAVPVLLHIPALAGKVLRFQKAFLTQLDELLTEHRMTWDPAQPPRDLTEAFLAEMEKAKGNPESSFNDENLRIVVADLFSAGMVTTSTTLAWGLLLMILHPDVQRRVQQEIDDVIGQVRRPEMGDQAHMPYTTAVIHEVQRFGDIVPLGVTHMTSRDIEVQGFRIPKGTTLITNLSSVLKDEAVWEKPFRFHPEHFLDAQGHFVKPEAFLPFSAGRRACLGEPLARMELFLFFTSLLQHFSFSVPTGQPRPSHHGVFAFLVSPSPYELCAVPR

- IC50 [1]: 62 nM
SMILES: CCc1cc(C(=O)NCCN(C)C)c(NC(=O)Nc2ccc3[nH]ncc3c2)s1

- IC50 [1]: 19 nM
- solubility kinetic [2]: 41 µg/mL (≈ 102 µM)
- half-life at 1 µM [3]: > 2 h
- half-life at 1 µM [4]: 4.38 h
- inhibition at 3 µM (CYP1A2): 52%
- inhibition at 3 µM (CYP2C9): 30%
- inhibition at 3 µM (CYP2D6): 9%
- inhibition at 3 µM (CYP3A4): 0%
SMILES: CC(C)(C)c1cc(C(=O)NCCO)c(NC(=O)Nc2ccc3[nH]ncc3c2)s1
- inhibition (INH) [5]: 0%

- IC50 [1]: 196 nM
SMILES: C[C@@H](O)c1cc(C(=O)NCCN(C)C)c(NC(=O)Nc2ccc3[nH]ncc3c2)s1

- IC50 [1]: 7 nM
- solubility kinetic [2]: 10 µg/mL (≈ 24.1 µM)
- half-life at 1 µM [3]: > 2 h
- half-life at 1 µM [4]: 6.12 h
- inhibition at 3 µM (CYP1A2): 45%
- inhibition at 3 µM (CYP2C9): 14%
- inhibition at 3 µM (CYP2D6): 0%
- inhibition at 3 µM (CYP3A4): 2%
SMILES: COCCNC(=O)c1cc(C(C)(C)C)sc1NC(=O)Nc1ccc2[nH]ncc2c1
- inhibition (INH) [5]: 0%

- IC50 [1]: 29 nM
SMILES: CC(C)c1cc(C(=O)NCCN(C)C)c(NC(=O)Nc2ccc3[nH]ncc3c2)s1

- IC50 [1]: 1900 nM
SMILES: CN(C)CCNC(=O)c1cc(-c2ccccc2)sc1NC(=O)Nc1ccc2[nH]ncc2c1

- IC50 [1]: 19 nM
- solubility kinetic [2]: 7 µg/mL (≈ 22.3 µM)
- half-life at 1 µM [3]: 0.917 h
- inhibition at 3 µM (CYP1A2): 36%
- inhibition at 3 µM (CYP2C9): 52%
- inhibition at 3 µM (CYP2D6): 20%
- inhibition at 3 µM (CYP3A4): 4%
SMILES: CC(C)(C)c1ccc(NC(=O)Nc2ccc3[nH]ncc3c2)s1
- inhibition (INH) [5]: 0%

- IC50 [1]: > 20000 nM
SMILES: CC(C)(C)c1cc(C(=O)N2CCS(=O)(=O)CC2)c(NC(=O)Nc2ccc(Oc3ccccc3)cc2)s1

- IC50 [1]: 201 nM
SMILES: CC(C)(C)c1cc(C(=O)NCc2ccccc2)c(NC(=O)Nc2ccc3[nH]ncc3c2)s1

- IC50 [1]: 70 nM
SMILES: CN(C)CCNC(=O)c1cc(C2CC2)sc1NC(=O)Nc1ccc2[nH]ncc2c1

- IC50 [1]: > 20000 nM
SMILES: CC(C)(C)c1cc(C(=O)N2CCS(=O)(=O)CC2)c(NC(=O)Nc2ccc3oc4cccnc4c3c2)s1

- IC50 [1]: 15 nM
- IC50 [6]: 521 nM
- solubility kinetic [2]: 171 µg/mL (≈ 399 µM)
- half-life at 1 µM [3]: 0.633 h
- half-life at 1 µM [4]: 2.08 h
- inhibition at 3 µM (CYP1A2): 18%
- inhibition at 3 µM (CYP2C9): 0%
- inhibition at 3 µM (CYP2D6): 7%
- inhibition at 3 µM (CYP3A4): 0%
SMILES: CN(C)CCNC(=O)c1cc(C(C)(C)C)sc1NC(=O)Nc1ccc2[nH]ncc2c1
- inhibition (INH) [5]: 28%

- IC50 [1]: > 20000 nM
SMILES: CC(C)(C)c1cc(C(=O)N2CCS(=O)(=O)CC2)c(NC(=O)Nc2ccc(Oc3ccccc3F)cc2)s1

- IC50 [1]: 223 nM
SMILES: Cc1cc(C(=O)NCCN(C)C)c(NC(=O)Nc2ccc3[nH]ncc3c2)s1

- IC50 [1]: 10 nM
- IC50 [6]: 685 nM
- solubility kinetic [2]: 10 µg/mL (≈ 25.2 µM)
- half-life at 1 µM [3]: > 2 h
- half-life at 1 µM [4]: 2.3 h
- inhibition at 3 µM (CYP1A2): 40%
- inhibition at 3 µM (CYP2C9): 11%
- inhibition at 3 µM (CYP2D6): 12%
- inhibition at 3 µM (CYP3A4): 11%
SMILES: CC(C)(C)c1cc(C(=O)NC2CC2)c(NC(=O)Nc2ccc3[nH]ncc3c2)s1
- inhibition (INH) [5]: 0%

- IC50 [1]: 4000 nM
SMILES: Cc1c(O)cccc1NC(=O)Nc1sc(C(C)(C)C)cc1C(=O)N1CCS(=O)(=O)CC1

- IC50 [1]: 191 nM
SMILES: CC(C)(C)c1cc(C(=O)NCc2ccccc2F)c(NC(=O)Nc2ccc3[nH]ncc3c2)s1

- IC50 [1]: 34 nM
SMILES: CC(C)(C)c1cc(C(=O)N2CCS(=O)(=O)CC2)c(NC(=O)Nc2ccc3[nH]ncc3c2)s1

- IC50 [1]: 9000 nM
SMILES: CC(C)(C)c1cc(C(=O)N2CCS(=O)(=O)CC2)c(NC(=O)Nc2ccc(Oc3cccnc3)cc2)s1

- IC50 [1]: > 20000 nM
SMILES: COc1ccccc1Oc1ccc(NC(=O)Nc2sc(C(C)(C)C)cc2C(=O)N2CCS(=O)(=O)CC2)cc1

- IC50 [1]: > 20000 nM
SMILES: CC(C)(C)c1cc(C(=O)N2CCS(=O)(=O)CC2)c(NC(=O)Nc2ccc(Oc3ccncc3)cc2)s1

- IC50 [1]: 379 nM
SMILES: C[C@H](O)c1cc(C(=O)NCCN(C)C)c(NC(=O)Nc2ccc3[nH]ncc3c2)s1

- IC50 [1]: 207 nM
SMILES: CC(C)(C)c1cc(C(=O)N2CCOCC2)c(NC(=O)Nc2ccc3[nH]ncc3c2)s1

Reference: ChEMBL document CHEMBL1641460, “Potent and selective thiophene urea-templated inhibitors of S6K” (Bioorg Med Chem Lett, 2011)
